Experimental data from different studies.
Compare with care: the assays were run in different laboratories.
Read-out: cell growth or viability

| SMILES | cell line | assay | setting | IC50 |
| --- | --- | --- | --- | --- |
| Cc1ccc2nc(-c3ccc4c(c3)OCO4)[nH]c2c1 | MDA-MB-231 | MTT | 48 h | > 100 µM |
| COc1cc2nccc(Oc3ccc(NC(=O)C4(C(=O)Nc5ccc(F)cc5)CC4)cc3)c2cc1OC | CMK | trypan blue | 72 h | > 5.91 µM |
| Oc1c(I)cc(Cl)c2cccnc12 | BEL-7404 | MTT | 48 h | 65.1 µM |
| Cc1ccc2nc(-c3c4ccccc4cc4ccccc34)[nH]c2c1 | MDA-MB-231 | MTT | 48 h | 36.8 µM |
| COc1ccc(-c2cc(=O)c3c(OC)cc(C)c(-c4c(C)cc(OC)c5c(=O)cc(-c6ccc(OC)cc6)oc45)c3o2)cc1 | HS27 | MTT | 24 h | > 200 µM |
| C#Cc1cccc(Nc2ncnc3cc(OCCOC)c(OCCOC)cc23)c1 | A-375 | MTT | – | 4.14 µM |
| Oc1ccc(Nc2nc(-c3ccc(Cl)cc3)cs2)cc1 | FF2441 | MTS | 24 h | > 100 µM |
| COc1cc(C)cc2oc(-c3ccccc3)cc(=O)c12 | HS27 | MTT | 24 h | > 200 µM |
| COC(=O)CN=c1scc(-c2ccccc2)n1-c1ccc(C)cc1 | Panc 04.03 | MTT | 72 h | 50.3 µM |
| COc1cccc2c1C(=O)c1c(O)c3c(c(O)c1C2=O)C[C@@](O)(C(=O)CO)C[C@@H]3O[C@H]1C[C@H](N)[C@H](O)[C@H](C)O1 | LLC-PK11 | neutral red | 48 h | 0.98 µg/mL |
| COc1ccc(-c2cc(=O)c3c(OC)cc(C)cc3o2)cc1 | HS27 | MTT | 24 h | > 200 µM |
| Cc1ccc2nc(-c3ccc(F)cc3)n(Cc3ccccc3)c2c1 | MDA-MB-231 | MTT | – | 28.5 µM |
| COc1ccc(C(=O)O[C@@H]2CN3Cc4c(cc5c(c4OC)OCO5)[C@@]24C=C[C@H](OC)C[C@@H]34)cc1OC | MRC5 | WST-1 | – | 6.1 µM |
| COC(=O)CN=c1scc(-c2ccccc2)n1-c1ccccc1[N+](=O)[O-] | SiHa | MTT | 72 h | 6.78 µM |
| CCOc1cc(-c2nc3ccccc3[nH]2)ccc1O | MDA-MB-231 | MTT | 48 h | 48.3 µM |
| COC(=O)CN=c1scc(-c2ccccc2)n1-c1ccccc1 | Panc 04.03 | MTT | 72 h | > 100 µM |
| COc1ccc(C[C@H]2CO[C@H](c3ccc(OC)c(OC)c3)[C@H]2COC(=O)C=C(C)C)cc1OC | rat VSMC | resazurin | 48 h | 34.3 µM |
| COc1cc(-c2ncn(/C=C\C(=O)OC(C)C)n2)cc(C(F)(F)F)c1 | Mono-Mac-1 | – | 72 h | 0.474 µM |
| C/C=C(/C)C(=O)OC[C@H]1[C@@H](Cc2ccc(C(F)(F)F)cc2)CO[C@@H]1c1ccccc1 | rat VSMC | resazurin | 48 h | 4.2 µM |
| COC(=O)CN=c1scc(-c2ccccc2)n1-c1ccccc1OC | Panc 04.03 | MTT | 72 h | 52.2 µM |

| SMILES | cell line | assay | setting | IC50 |
| --- | --- | --- | --- | --- |
| COc1cc(C)cc2oc(-c3ccc(C(F)(F)F)cc3)cc(=O)c12 | HS27 | MTT | 24 h | > 200 µM |
| Oc1c(Br)cc(Br)c2cccnc12 | BEL-7404 | MTT | 48 h | 68.1 µM |
| Cc1ccc2nc(-c3cccc(O)c3)[nH]c2c1 | MDA-MB-231 | MTT | 48 h | > 100 µM |
| COC(=O)CN=c1scc(-c2ccccc2)n1-c1ccc(OC)cc1 | Panc 04.03 | MTT | 72 h | 75.2 µM |
| C/C=C(/C)C(=O)OC[C@H]1[C@@H](Cc2ccc(C(F)(F)F)cc2)CO[C@@H]1c1ccc(OC)c(OC)c1 | rat VSMC | resazurin | 48 h | 20.1 µM |
| COC(=O)/C=C/C=C/c1ccc2c(c1)OCO2 | MRC5 | SRB | – | 250 µM |
| O=[N+]([O-])c1ccc(-c2nc3ccccc3n2Cc2ccccc2)cc1 | MDA-MB-231 | MTT | – | 8.32 µM |
| COc1cc(C)c(-c2c(C)cc(OC)c3c(=O)cc(-c4ccc(C(F)(F)F)cc4)oc23)c2oc(-c3ccc(C(F)(F)F)cc3)cc(=O)c12 | HS27 | MTT | 24 h | > 200 µM |
| COc1ccnc(-c2cc(OC)ccn2)c1 | BEL-7404 | MTT | 48 h | > 50 µM |
| COc1cc(OC)c2c(=O)cc(-c3ccccc3Br)oc2c1 | HS27 | MTT | 24 h | > 200 µM |
| COC(=O)CN=c1scc(-c2ccccc2)n1-c1ccccc1C | Panc 04.03 | MTT | 72 h | > 100 µM |
| COc1cc(C)cc2oc(-c3ccccc3Br)cc(=O)c12 | HS27 | MTT | – | 130 µM |
| Cc1ccc2c(Cl)cc(Cl)c(O)c2n1 | BEL-7404 | MTT | 48 h | > 100 µM |
| Nc1ccn([C@@H]2O[C@H](CO)[C@@H](O)C2(F)F)c(=O)n1 | Panc 04.03 | MTT | 72 h | 0.19 µM |
| COc1cc(C)cc2oc(-c3cccc(Br)c3)cc(=O)c12 | HS27 | MTT | 24 h | 104 µM |
| Cc1ccc2nc(-c3ccncc3)[nH]c2c1 | MDA-MB-231 | MTT | 48 h | 74.6 µM |
| Clc1ccnc2c1ccc1c(Cl)ccnc12 | BEL-7404 | MTT | 48 h | > 50 µM |
| CC(=O)c1cccc(/N=N/c2cc(/C=C/C(=O)O)ccc2O)c1 | A-375 | MTT | – | > 50 µM |
| Clc1ccc(-c2nc3ccccc3n2Cc2ccccc2)cc1 | MDA-MB-231 | MTT | – | 35 µM |
| Nc1ncc(-c2cnn(C3CCNCC3)c2)cc1-c1nnc(CC2CC2)o1 | CMK | trypan blue | 72 h | 0.653 µM |
